Numbering of substitutions follows the chain as printed. The source made the active and inactive calls. The calls are words filed in the database; no cut-off is given here.
How the values were obtained:
[1] = target: T1, High mobility group protein B1 (Homo sapiens, UniProt P09429); assay: Binding affinity to HMGB1 (unknown origin)
T1 sequence (P09429 whole entry): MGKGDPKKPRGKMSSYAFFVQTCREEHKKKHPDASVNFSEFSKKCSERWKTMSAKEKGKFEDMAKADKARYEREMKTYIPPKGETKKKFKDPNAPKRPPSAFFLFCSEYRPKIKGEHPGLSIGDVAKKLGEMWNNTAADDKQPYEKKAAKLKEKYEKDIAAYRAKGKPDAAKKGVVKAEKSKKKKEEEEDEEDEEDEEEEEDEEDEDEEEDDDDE

[2] = target: T2, High mobility group protein B1 (Mus musculus) (UniProt P63158); assay: Inhibition of HMGB1 in mouse RAW264.7 cells assessed as LPS-induced TNFalpha release treated for 2 hrs prior to LPS-challenge measured after 16 hrs by ELISA; assay type: cell-based
T2 sequence (whole entry): T1 sequence (P09429 whole entry) with E189D, D202E
Method in brief: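 RAW 264.7 murine macrophage-like cells grown in RPMI 1640 with 10% heat-inactivated FBS and 2 mM glutamine, 5% CO2. Compounds or HMGB1 neutralizing antibody added 2 h before LPS (0.01 ng/mL), then 16 h stimulation; TNF-α in supernatant measured by ELISA. Each compound run at least twice in triplicate; ED50 given with 95% confidence interval.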

Mus musculus [3] = assay: Cardioprotective activity against DOX-induced acute heart failure DCM in ip dosed C57BL/6J mouse model assessed as improvement in the maximum ascending rate of the LV pressure administered qd from day 10 post DOX-challenge measured after 50 days by echocardiography; assay type: functional, organism-based
Mus musculus [4] = assay: Cardioprotective activity against DOX-induced chronic heart failure DCM ip dosed C57BL/6J mouse model assessed as improvement of diastolic interventricular septum administered qd from day 70 post DOX challenge measured after 35 days; assay type: functional, organism-based
Mus musculus [5] = assay: Cardioprotective activity against DOX-induced chronic heart failure DCM ip dosed C57BL/6J mouse model assessed as improvement of LV diastolic anterior wall administered qd from day 70 post DOX challenge measured after 35 days; assay type: functional, organism-based
Mus musculus [6] = assay: Cardioprotective activity against DOX-induced chronic heart failure DCM ip dosed C57BL/6J mouse model assessed as improvement of ejection fraction administered qd from day 70 post DOX challenge measured after 35 days; assay type: functional, organism-based
Mus musculus [7] = assay: Cardioprotective activity against DOX-induced acute heart failure DCM in ip dosed C57BL/6J mouse model assessed as increase in ejection fraction administered qd from day 10 post DOX-challenge measured after 50 days by echocardiography; assay type: functional, organism-based
Mus musculus [8] = assay: Cardioprotective activity against DOX-induced chronic heart failure DCM ip dosed C57BL/6J mouse model assessed as increase in survival rate administered qd from day 70 post DOX challenge measured after 35 days; assay type: functional, organism-based
Method in brief: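 Chronic DOX model: ip DOX at 3.5 mg/kg weekly for 8 weeks, then once-daily treatment with the indicated agent beginning two weeks after the last DOX dose. Survival followed by Kaplan-Meier curves and compared with a log rank test, n = 20/group.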

Mus musculus [9] = assay: Cardioprotective activity against DOX-induced acute heart failure DCM in ip dosed C57BL/6J mouse model assessed as increase in fractional shortening administered qd from day 10 post DOX-challenge measured after 50 days by echocardiography; assay type: functional, organism-based
Mus musculus [10] = assay: Cardioprotective activity against DOX-induced acute heart failure DCM in ip dosed C57BL/6J mouse model assessed as increase in survival rate administered qd from day 10 post DOX-challenge measured after 50 days by echocardiography; assay type: functional, organism-based
Mus musculus [11] = assay: Cardioprotective activity against DOX-induced chronic heart failure DCM ip dosed C57BL/6J mouse model assessed as improvement of systolic interventricular septum administered qd from day 70 post DOX challenge measured after 35 days; assay type: functional, organism-based
Mus musculus [12] = assay: Cardioprotective activity against DOX-induced acute heart failure DCM in ip dosed C57BL/6J mouse model assessed as improvement in the maximum descending rate of the LV pressure administered qd from day 10 post DOX-challenge measured after 50 days by echocardiography; assay type: functional, organism-based
Mus musculus [13] = assay: Cardioprotective activity against DOX-induced chronic heart failure DCM ip dosed C57BL/6J mouse model assessed as improvement of fractional shortening administered qd from day 70 post DOX challenge measured after 35 days; assay type: functional, organism-based

CC1(C)[C@@H](O[C@H]2O[C@H](C(=O)O)[C@@H](O)[C@H](O)[C@H]2O[C@@H]2O[C@H](C(=O)O)[C@@H](O)[C@H](O)[C@H]2O)CC[C@]2(C)[C@H]3C(=O)C=C4[C@@H]5C[C@@](C)(C(=O)O)CC[C@]5(C)CC[C@@]4(C)[C@]3(C)CC[C@@H]12 [GLYCYRRHIZIN]
Kd [1]: 150 µM | ED50 [2]: 70 µM

CCCNC[C@@]1(C)CC[C@]2(C)CC[C@]3(C)C(=CC(=O)[C@@H]4[C@@]5(C)CC[C@H](O[C@H]6O[C@H](C(=O)O)[C@@H](O)[C@H](O)[C@H]6O[C@@H]6O[C@H](C(=O)O)[C@@H](O)[C@H](O)[C@H]6O)C(C)(C)[C@@H]5CC[C@]43C)[C@@H]2C1
ED50 [2]: 226 µM

CC1(C)[C@@H](O[C@H]2O[C@H](C(=O)O)[C@@H](O)[C@H](O)[C@H]2O[C@@H]2O[C@H](C(=O)O)[C@@H](O)[C@H](O)[C@H]2O)CC[C@]2(C)[C@H]3C(=O)C=C4[C@@H]5C[C@@](C)(CN[C@@H](CCC(=O)O)C(=O)O)CC[C@]5(C)CC[C@@]4(C)[C@]3(C)CC[C@@H]12
Activity (Mus musculus [3]): Active | Activity (Mus musculus [4]): Active | Activity (Mus musculus [5]): Active | Activity (Mus musculus [6]): Active | Activity (Mus musculus [7]): Active | Activity (Mus musculus [8]): Active | Activity (Mus musculus [9]): Active | Activity (Mus musculus [10]): Active | Activity (Mus musculus [11]): Active | ED50 [2]: 141 µM | Activity (Mus musculus [12]): Active | Activity (Mus musculus [13]): Active

CC1(C)[C@@H](O[C@H]2O[C@H](C(=O)O)[C@@H](O)[C@H](O)[C@H]2O[C@@H]2O[C@H](C(=O)O)[C@@H](O)[C@H](O)[C@H]2O)CC[C@]2(C)[C@H]3C(=O)C=C4[C@@H]5C[C@@](C)(CN[C@@H](Cc6c[nH]c7ccccc67)C(=O)O)CC[C@]5(C)CC[C@@]4(C)[C@]3(C)CC[C@@H]12
Activity (Mus musculus [3]): Active | Activity (Mus musculus [7]): Active | Activity (Mus musculus [9]): Active | Activity (Mus musculus [10]): Active | ED50 [2]: 144 µM | Activity (Mus musculus [12]): Active

CC1(C)[C@@H](O[C@H]2O[C@H](C(=O)O)[C@@H](O)[C@H](O)[C@H]2O[C@@H]2O[C@H](C(=O)O)[C@@H](O)[C@H](O)[C@H]2O)CC[C@]2(C)[C@H]3C(=O)C=C4[C@@H]5C[C@@](C)(CN[C@@H](CO)C(=O)O)CC[C@]5(C)CC[C@@]4(C)[C@]3(C)CC[C@@H]12
Activity (Mus musculus [3]): Active | Activity (Mus musculus [7]): Active | Activity (Mus musculus [9]): Active | Activity (Mus musculus [10]): Active | ED50 [2]: 161 µM | Activity (Mus musculus [12]): Active

CC1(C)[C@@H](O[C@H]2O[C@H](C(=O)O)[C@@H](O)[C@H](O)[C@H]2O[C@@H]2O[C@H](C(=O)O)[C@@H](O)[C@H](O)[C@H]2O)CC[C@]2(C)[C@H]3C(=O)C=C4[C@@H]5C[C@@](C)(CN[C@@H](Cc6ccccc6)C(=O)O)CC[C@]5(C)CC[C@@]4(C)[C@]3(C)CC[C@@H]12
inhibition [2]: inactive

CC1(C)[C@@H](O[C@H]2O[C@H](C(=O)O)[C@@H](O)[C@H](O)[C@H]2O[C@@H]2O[C@H](C(=O)O)[C@@H](O)[C@H](O)[C@H]2O)CC[C@]2(C)[C@H]3C(=O)C=C4[C@@H]5C[C@@](C)(CN[C@@H](Cc6ccc(O)cc6)C(=O)O)CC[C@]5(C)CC[C@@]4(C)[C@]3(C)CC[C@@H]12
inhibition [2]: inactive

CC1(C)[C@@H](O[C@H]2O[C@H](C(=O)O)[C@@H](O)[C@H](O)[C@H]2O[C@@H]2O[C@H](C(=O)O)[C@@H](O)[C@H](O)[C@H]2O)CC[C@]2(C)[C@H]3C(=O)C=C4[C@@H]5C[C@@](C)(CNC6CCCCC6)CC[C@]5(C)CC[C@@]4(C)[C@]3(C)CC[C@@H]12
ED50 [2]: 193 µM

CC1(C)[C@@H](O[C@H]2O[C@H](C(=O)O)[C@@H](O)[C@H](O)[C@H]2O[C@@H]2O[C@H](C(=O)O)[C@@H](O)[C@H](O)[C@H]2O)CC[C@]2(C)[C@H]3C(=O)C=C4[C@@H]5C[C@@](C)(CN[C@@H](CC(=O)O)C(=O)O)CC[C@]5(C)CC[C@@]4(C)[C@]3(C)CC[C@@H]12
Activity (Mus musculus [3]): Active | Activity (Mus musculus [4]): inactive | Activity (Mus musculus [5]): inactive | Activity (Mus musculus [6]): inactive | Activity (Mus musculus [7]): Active | Activity (Mus musculus [8]): inactive | Activity (Mus musculus [9]): Active | Activity (Mus musculus [10]): Active | Activity (Mus musculus [11]): inactive | ED50 [2]: 144 µM | Activity (Mus musculus [12]): Active | Activity (Mus musculus [13]): inactive

C[C@H](NC[C@@]1(C)CC[C@]2(C)CC[C@]3(C)C(=CC(=O)[C@@H]4[C@@]5(C)CC[C@H](O[C@H]6O[C@H](C(=O)O)[C@@H](O)[C@H](O)[C@H]6O[C@@H]6O[C@H](C(=O)O)[C@@H](O)[C@H](O)[C@H]6O)C(C)(C)[C@@H]5CC[C@]43C)[C@@H]2C1)C(=O)O
Activity (Mus musculus [3]): Active | Activity (Mus musculus [7]): inactive | Activity (Mus musculus [10]): inactive | ED50 [2]: 337 µM | Activity (Mus musculus [12]): Active

CC1(C)[C@@H](O[C@H]2O[C@H](C(=O)O)[C@@H](O)[C@H](O)[C@H]2O[C@@H]2O[C@H](C(=O)O)[C@@H](O)[C@H](O)[C@H]2O)CC[C@]2(C)[C@H]3C(=O)C=C4[C@@H]5C[C@@](C)(CNCC(=O)O)CC[C@]5(C)CC[C@@]4(C)[C@]3(C)CC[C@@H]12
Activity (Mus musculus [3]): inactive | Activity (Mus musculus [7]): inactive | Activity (Mus musculus [9]): inactive | Activity (Mus musculus [10]): inactive | inhibition [2]: inactive | Activity (Mus musculus [12]): inactive

From ChEMBL document CHEMBL2311367, “Synthesis, biological evaluation, and molecular modeling of glycyrrhizin derivatives as potent high-mobility group box-1 inhibitors with anti-heart-failure activity in vivo” (J Med Chem, 2013)
